Results from paper PMC5431288 (European journal of medicinal chemistry, 2016).

Experiments:
[1] = test system: panel of 11 human tumor cell lines; assay: MTT antiproliferative assay, whole panel; assay type: cell-based; conditions: read-out: GI50 values across the panel
Summary of the method: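 Leukemia lines grown in RPMI-1640 and adherent carcinoma lines in DMEM, each with 10% FBS plus penicillin/streptomycin. Seeded at 8 × 10³ cells/well and settled 18 h at 37 °C, 5% CO₂. Medium was then replaced with fresh medium holding graded compound concentrations from 10 mM DMSO stocks, in triplicate, for 72 h. Viability by MTT; GI50 is the concentration inhibiting proliferation by 50%.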

HeLa cells [2] = assay: Flow cytometric cell cycle analysis, HeLa; assay type: cell-based, human; conditions: 24 h, different concentrations
Summary of the method: (§1)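 5 × 10⁵ HeLa (DMEM) or Jurkat (RPMI-1640) cells, both with 10% FBS, were treated with a range of test compound concentrations for 24 h. Cells were then collected and fixed in ice-cold 70% ethanol, lysed in buffer with RNase A and 0.1% Triton X-100, and PI-stained. DNA content was read by flow cytometry and histograms analysed for phase percentages. Mean of two independent experiments.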

Jurkat cells [3] = assay: Flow cytometric cell cycle analysis, Jurkat; assay type: cell-based, human; conditions: 24 h, different concentrations
Summary of the method: as §1

HeLa cells [4] = assay: Annexin-V/PI apoptosis assay, HeLa; assay type: cell-based, human; conditions: 24 or 48 h
Summary of the method: (§2)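 Human lines: HeLa grown in DMEM and Jurkat in RPMI-1640, each with 10% FBS, penicillin G and streptomycin. Cells exposed to test compound at several concentrations for 24 or 48 h, harvested and double-stained with annexin-V-FITC and PI. Surface phosphatidylserine read by flow cytometry, giving live, early apoptotic, late apoptotic and necrotic fractions. Mean ± SEM of three independent experiments.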

Jurkat cells [5] = assay: Annexin-V/PI apoptosis assay, Jurkat; assay type: cell-based, human; conditions: 24 or 48 h
Summary of the method: as §2

HeLa cells [6] = assay: Mitochondrial membrane potential; assay type: cell-based, human; conditions: 24 or 48 h
Jurkat cells [7] = assay: Mitochondrial membrane potential; assay type: cell-based, human; conditions: 24 or 48 h
HeLa cells [8] = assay: ROS production; assay type: cell-based, human; conditions: 24 or 48 h
Summary of the method: (§3)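 HeLa or Jurkat cells were treated with test compound for 24 or 48 h, then loaded with H₂-DCFDA, which ROS oxidise to fluorescent DCF. Fluorescence was measured by flow cytometry. Mean ± SEM of three independent experiments.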

Jurkat cells [9] = assay: ROS production; assay type: cell-based, human; conditions: 24 or 48 h
Summary of the method: as §3

[10] = Metabolic stability in human liver microsomes; assay type: in vitro ADME; conditions: 10 μM
Summary of the method: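 Pooled mixed-gender human liver microsomes (1.0 mg/mL) in 0.1 M KH₂PO₄, pH 7.4, with 10 μM final compound, with or without 1 mM NADPH; buffer-only controls. Microsomes added after 3-min equilibration at 37 °C. Stopped at 0, 15, 30 or 60 min with ice-cold acetonitrile, then centrifuged. Supernatants analysed by C18 HPLC with fluorescence detection (ex 344/em 493 nm). Percent remaining from peak area versus 0 min; mean ± SD, n = 3–4.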

bovine brain tubulin = bovine brain tubulin (Bos taurus, UniProt P81947+Q6B856); conditions: read-out: tubulin assembly IC50; cited from earlier work
tubulin = conditions: cited from earlier work
A549 cell line = conditions: cited from earlier work

Sequence of bovine brain tubulin (Q6B856 whole entry): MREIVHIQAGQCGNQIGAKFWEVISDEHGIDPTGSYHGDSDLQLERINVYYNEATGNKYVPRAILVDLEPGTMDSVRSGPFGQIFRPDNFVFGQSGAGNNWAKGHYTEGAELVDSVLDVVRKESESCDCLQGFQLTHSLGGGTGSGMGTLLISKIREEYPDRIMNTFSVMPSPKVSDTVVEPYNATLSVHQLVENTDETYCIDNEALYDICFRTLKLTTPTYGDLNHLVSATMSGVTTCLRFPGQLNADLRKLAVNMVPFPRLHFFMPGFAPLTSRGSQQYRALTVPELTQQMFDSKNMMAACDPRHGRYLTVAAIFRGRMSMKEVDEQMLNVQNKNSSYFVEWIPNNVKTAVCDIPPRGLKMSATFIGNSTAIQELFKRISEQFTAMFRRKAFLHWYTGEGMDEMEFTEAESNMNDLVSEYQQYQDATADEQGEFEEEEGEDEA
Sequence of bovine brain tubulin (P81947 whole entry): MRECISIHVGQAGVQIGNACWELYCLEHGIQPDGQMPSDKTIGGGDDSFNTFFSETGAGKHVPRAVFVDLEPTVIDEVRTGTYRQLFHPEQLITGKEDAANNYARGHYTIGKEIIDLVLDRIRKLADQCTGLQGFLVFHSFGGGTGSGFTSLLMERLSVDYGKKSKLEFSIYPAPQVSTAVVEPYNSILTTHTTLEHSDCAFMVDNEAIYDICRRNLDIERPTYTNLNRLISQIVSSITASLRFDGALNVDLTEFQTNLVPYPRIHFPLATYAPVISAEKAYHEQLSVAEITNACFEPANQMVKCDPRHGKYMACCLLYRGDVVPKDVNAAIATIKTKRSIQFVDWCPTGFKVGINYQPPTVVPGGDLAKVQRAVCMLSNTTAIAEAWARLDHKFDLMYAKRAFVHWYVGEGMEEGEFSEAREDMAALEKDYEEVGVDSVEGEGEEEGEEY

| GI50 [1] | Compound | induction of apoptosis (annexin-V/PI) (HeLa cells [4]) | induction of apoptosis (annexin-V/PI) (Jurkat cells [5]) | cells with low mitochondrial transmembrane potential (JC-1) (HeLa cells [6]) | cells with low mitochondrial transmembrane potential (JC-1) (Jurkat cells [7]) | ROS production (H2-DCFDA) (HeLa cells [8]) | ROS production (H2-DCFDA) (Jurkat cells [9]) | further results |
| --- | --- | --- | --- | --- | --- | --- | --- | --- |
| 250 to 2650 nM | O=C(c1ccccc1)N1CCc2c1ccc1[nH]c(-c3ccccc3)cc(=O)c21 [Compound 7a, 3-benzoyl-1,2-dihydro-7-phenyl-6H-pyrrolo[3,2-f]quinolin-9-one] |  |  |  |  |  |  |  |
| > 10000 nM | CS(=O)(=O)N1CCc2cc3[nH]c(-c4ccccc4)cc(=O)c3cc21 [Compound 8b, 1N-methanesulfonyl-2,3-dihydro-6-phenyl-5H-pyrrolo [2,3-g]quinolin-8-one] |  |  |  |  |  |  |  |

Continued, compound first:

| Compound | GI50 [1] | induction of apoptosis (annexin-V/PI) (HeLa cells [4]) | induction of apoptosis (annexin-V/PI) (Jurkat cells [5]) | cells with low mitochondrial transmembrane potential (JC-1) (HeLa cells [6]) | cells with low mitochondrial transmembrane potential (JC-1) (Jurkat cells [7]) | ROS production (H2-DCFDA) (HeLa cells [8]) | ROS production (H2-DCFDA) (Jurkat cells [9]) | further results |
| --- | --- | --- | --- | --- | --- | --- | --- | --- |
| O=C(c1ccccc1)n1ccc2c3c(=O)cc(-c4ccccc4)[nH]c3ccc21 [Compound 4a, 3-Benzoyl-7-phenyl-6H-pyrrolo[3,2-f]quinolin-9-one] | 0.1 to 10 nM | significant time- and concentration-dependent increase of apoptotic cells | significant time- and concentration-dependent increase of apoptotic cells | marked increase in the percentage of cells with low Δϕmt | marked increase in the percentage of cells with low Δϕmt | induced the production of large amounts of ROS | induced the production of large amounts of ROS | effect on cell cycle progression (HeLa cells [2]): significant G2/M arrest in a concentration-dependent manner; effect on cell cycle progression (Jurkat cells [3]): significant G2/M arrest in a concentration-dependent manner; influence of NADPH on compound disappearance ([10]; HLMs 1 mg/mL, with or without 1 mM NADPH): not influenced by the presence of NADPH; compound remaining ([10]; human liver microsomes 1 mg/mL, 60 min, 37 °C): more than 60% |
| CS(=O)(=O)n1ccc2c3c(=O)cc(-c4ccccc4)[nH]c3ccc21 [Compound 4b, 3-Methanesulfonyl-7-phenyl-6H-pyrrolo[3,2-f]quinolin-9-one] |  | significant time- and concentration-dependent increase of apoptotic cells | significant time- and concentration-dependent increase of apoptotic cells | marked increase in the percentage of cells with low Δϕmt | marked increase in the percentage of cells with low Δϕmt | induced the production of large amounts of ROS | induced the production of large amounts of ROS |  |
| O=c1cc(-c2ccccc2)[nH]c2ccc3c(ccn3CC3CC3)c12 [Compound 10] |  |  |  |  |  |  |  | IC50 (bovine brain tubulin): 900 nM; inhibition of colchicine binding (tubulin): 83%; induction of autophagy (A549 cell line): induce autophagy |
